Screens as filed in PubChem.
Hits are enriched below; roughly 2.4% of the tested compounds scored in any of these assays.
MIN6 prolif = induces beta-cell replication in MIN6 cells; MIN6 cells proliferation, ATPlite luminescence, 48 h; cells starved in 0.2% serum; 100% = growth in 10% serum; proliferation, % at 10 µM; actives 0.29% (n = 330,000);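 active = compounds whose signal lies at least 3.5 SD above the mean of all wells on their plate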;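 note: 0% = DMSO-treated cells in low-serum medium and 100% = 10% serum control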
Myeloid diff 2 = myeloid differentiation induction; ER-HoxA9 myeloid progenitors, lysozyme-GFP differentiation, flow cytometry; calls only at 10 µM; actives 1% (n = 360,000); AID 624256;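 active = normalized GFP-positive differentiation at or above the plate's own cutoff, the solvent-only control mean plus 3 SD; inconclusive = no clear call, values can overlap the other calls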;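 note: cells exposed to compound for four days before flow analysis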
SENP1 inh = blocks the human SENP1 SUMO protease catalytic domain; Q9P0U3; recombinant SENP1 catalytic domain, CyPet-SUMO1-YPet FRET cleavage; inhibition, % at 10 µM; actives 0.21% (n = 360,000);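 active = inhibition at least 30% at 10 µM, raw YFP signal under a set limit, fluorescence ratio 0.5 to 1.5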;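 note: 0% = enzyme with DMSO and 100% = no enzyme wells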
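Test system: recombinant human SENP1 catalytic domain, His6-tagged / Medium: pH 8 Tris buffer with EDTA, NaCl, BME, BSA, NP40, catalase / Also added: SUMO1 FRET substrate flanked by Cypet and Ypet, 25 nM / Times: 50 min reaction at room temperature / Signal: FRET, CFP and YFP emission / Control set: no-enzyme low control and enzyme-plus-DMSO high control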
MT1-MMP act inh = blocks activation of human MT1-MMP. P50281. HT1080 RFP-PRO-GFP cells, GFP/RFP ratio fluorescence, overnight; percent of plate control window, DMSO zero. GFP/RFP ratio change, % at 20 µM. actives 0.061% (n = 360,000). AID 651647;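 active = GFP/RFP ratio change of at least 30% with cell ATP level not reduced by more than half and red fluorescence within 50% of control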
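Read-out: GFP/RFP fluorescence ratio; Test system: RFP-PRO-GFP reporter HT1080 cells; Compound dosing: single-point 20 µM compound, 1% DMSO; Times: overnight compound exposure at 37 °C.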
DAGLB inh = diacylglycerol lipase beta (human) inhibition. Q8NCG7. HEK293T DAGLB membrane lysate, EnzChek fluorogenic substrate. inhibition, % at 5.17 µM. actives 0.059% (n = 340,000); in the data active = inhibition above about 34%;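 note: 0% = enzyme with vehicle and 100% = wells lacking enzyme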
CendR NRP1 mod = modulators of CendR peptide binding to human neuropilin-1. O14786. FAM-RPARPAR peptide binding to NRP-1, fluorescence polarization. inhibition, % at 25 µM. actives 0.85% (n = 360,000). AID 602438;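 active = inhibition or corrected inhibition above about 18%, plus a signal ratio from 0.5 to 1.5, limit read from the data, passing the limit was not always enough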
Target sequence (O14786 whole entry, looked up): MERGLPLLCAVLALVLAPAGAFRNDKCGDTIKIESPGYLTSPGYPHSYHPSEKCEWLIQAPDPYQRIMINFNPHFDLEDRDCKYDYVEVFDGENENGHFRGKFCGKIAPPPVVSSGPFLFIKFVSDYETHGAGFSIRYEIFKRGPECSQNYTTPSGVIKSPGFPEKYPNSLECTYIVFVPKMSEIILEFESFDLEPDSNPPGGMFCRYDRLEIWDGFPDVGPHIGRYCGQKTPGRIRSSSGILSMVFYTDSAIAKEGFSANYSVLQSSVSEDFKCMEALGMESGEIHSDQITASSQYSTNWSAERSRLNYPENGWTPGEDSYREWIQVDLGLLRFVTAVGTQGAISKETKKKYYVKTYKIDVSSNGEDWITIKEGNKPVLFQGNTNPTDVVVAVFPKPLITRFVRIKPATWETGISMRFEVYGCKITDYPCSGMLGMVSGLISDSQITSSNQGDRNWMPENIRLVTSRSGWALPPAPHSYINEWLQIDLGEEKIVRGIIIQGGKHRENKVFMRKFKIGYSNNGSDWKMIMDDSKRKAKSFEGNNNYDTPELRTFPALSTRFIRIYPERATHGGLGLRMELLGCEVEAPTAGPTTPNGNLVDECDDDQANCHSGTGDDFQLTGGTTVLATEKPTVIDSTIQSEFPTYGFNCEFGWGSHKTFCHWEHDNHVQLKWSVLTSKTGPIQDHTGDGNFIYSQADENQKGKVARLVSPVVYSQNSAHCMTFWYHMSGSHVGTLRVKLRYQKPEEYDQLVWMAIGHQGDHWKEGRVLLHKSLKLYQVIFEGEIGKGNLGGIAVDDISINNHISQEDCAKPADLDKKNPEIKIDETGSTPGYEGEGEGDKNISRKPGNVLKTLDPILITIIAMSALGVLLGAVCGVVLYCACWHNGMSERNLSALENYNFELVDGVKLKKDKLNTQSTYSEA
An asterisk follows results filed as active; i = inactive; ? = inconclusive; / = no result shown; + = active, no number.

SMILES | MIN6 prolif | Myeloid diff 2 | SENP1 inh | MT1-MMP act inh | DAGLB inh | CendR NRP1 mod
COc1ccc(C(=O)c2coc3ccc(O)c(CN4CCCCC4)c23)cc1 | 1 | + | -1 | -2 | -3 | 1
COc1ccc(CCNC(=O)CC2Nc3cc(C)c(C)cc3NC2=O)cc1OC (stereo unspecified) | 0 | i | -49 | 0 | -1 | -30
CSCC[C@@H](C(=O)NCc1cccs1)N1Cc2ccccc2C1=O | -1 | i | 2 | -3 | 1 | 21*
O=C(COC(=O)Cn1cnc2ccccc21)Nc1ccc(Br)cc1 | / | i | 6 | 2 | -1 | 32*
Nc1cc(C(=O)O)c(N)c2c1C(=O)c1ccccc1C2=O | 0 | i | 8 | 2 | 24 | 57*
OCC1OC(n2cnc3c(/C=C(\O)c4ccccc4)ncnc32)C(O)C1O (stereo unspecified) | / | ? | -10 | -5 | 4 | 22*
CCCOc1ccc(N/C=C/C(=O)c2cc(OC)c(OC)c(OC)c2)cc1 | 1 | i | -29 | 7 | -4 | -8
O=[N+]([O-])c1ccc(NCCOc2ccccc2Cl)nc1 | -1 | + | 2 | 7 | -5 | 1
COc1cc(C(=O)O)nc(OC)n1 | 0 | i | -1 | 2 | 0 | 2
CN(C)NC(=S)NC1(C)CCS(=O)(=O)C1 (stereo unspecified) | -3 | i | 1 | 0 | -1 | -4
CCn1cc(C(=O)NCc2ccco2)c(=O)c2cc(S(=O)(=O)N3CC(C)CC(C)C3)ccc21 (stereo unspecified) | -6 | + | 2 | -15 | -2 | -2
CCN1CCN(CCNC(=O)c2ccc(/C=C3/Sc4ccccc4N(Cc4ccccc4C)C3=O)cc2)CC1 | / | + | -25 | -5 | 2 | 7
Cc1ccc2nc(SCc3nnc(-c4ccccc4Br)o3)[nH]c2c1 | -2 | i | -6 | -1 | -6 | 33*
CC(C)(C)C(=O)NC(=S)NNC(=O)c1ccc(-c2ccccc2)cc1 | -6 | + | 3 | -10 | 3 | 2
Fc1cccc(Cc2c(-c3ccccc3)nc3c(Cl)cc(C(F)(F)F)cn23)c1 | / | i | -1 | -1 | / | 0
CCC1=C(OC(=O)N(CC)CC)N2C(=O)OC(=NCCOC)[C@]2(Cc2ccccc2)[C@H]2C1=CC[C@H]1C(=O)N(C)C(=O)[C@H]12 | -2 | i | 17 | -2 | -2 | 24*
Cc1cc(C)c(NC(=O)c2ccc3c(c2)C(=O)N(Cc2cccnc2)C3=O)c(C)c1 | 4 | i | -1 | 2 | 2 | 0
COc1ccc(C(=O)NC(=S)Nc2ccc3c4c(cccc24)CC3)cc1OC | -3 | i | 26 | -31 | -2 | -11
Cc1ccccc1NC(=O)Cn1c(C)nc2ccc(N)cc2c1=O | -2 | i | -4 | 6 | 0 | 24*
COc1ccc(N2CC(C(=O)N3CCN(c4ccccc4OC)CC3)CC2=O)cc1 (stereo unspecified) | 0 | i | -1 | 1 | -1 | -4
COC(=O)c1ccn(C(=O)c2ccc(Cl)cc2)n1 | 2 | i | -20 | 5 | -1 | 28*
CCOc1ccc(NS(=O)(=O)c2ccc3c(c2)N(C(C)=O)CC3)cc1 | -1 | i | 1 | 2 | 1 | 16
CCOc1ccc(Br)cc1C(=O)Nc1ccc(C(=O)NCC(C)C)cc1 | -3 | + | 1 | -1 | 15 | -2
Cc1c(C(=O)C(=O)N2c3ccccc3CC2C)c2ccccc2n1C (stereo unspecified) | 0 | i | 2 | 1 | -5 | -3
COc1ccc(O)c(C(=O)c2cc(C#N)c(=O)n(Cc3ccccc3)c2)c1 | 3 | i | 9 | -9 | -2 | -10
SMILES | MIN6 prolif | Myeloid diff 2 | SENP1 inh | MT1-MMP act inh | DAGLB inh | CendR NRP1 mod
CCCCN(CC)Cc1ccc(CNC(=S)Nc2cccc(F)c2)o1 | -2 | i | -5 | -5 | 0 | -4
CC1(C)Cc2ccccc2C2=NNC(=O)C2=N1 | -4 | + | 1 | -5 | -3 | 16
Cc1oc(-c2ccc(Cl)cc2)nc1CN1CCC(C(=O)N2CCc3ccccc3C2)CC1 | -7 | + | -1 | 8 | 1 | -12
CN(C)c1ccc(C=Nc2ccc(N(C)C)cc2)cc1 | -4 | i | 8 | 16 | 7 | -23
CC1(OC(=O)CCc2ccccc2)C(=O)C=C2C=C(c3ccc(C#N)cc3)N(C3CCCC3)C=C2C1=O (stereo unspecified) | -2 | i | -62 | 2 | 6 | 30*
COC(=O)[C@]12CCCCC=C1N(Cc1cccc3ccccc13)C(=O)[C@H](CC(=O)NCc1cccc(C(F)(F)F)c1)C2 | / | i | 3 | -7 | / | -20
O=C(NC(c1ccc(Cl)cc1)c1cc(Cl)c2cccnc2c1O)c1cccnc1 (stereo unspecified) | / | i | 62* | -39 | 7 | -7
Cc1onc(-c2ccccc2Cl)c1C(=O)NCCn1c(C)cc2ccccc21 | -6 | i | -60 | 40* | 0 | -11
COc1cc(NC(=O)CCc2nnc3ccc(N4CCCCC4)nn23)cc(OC)c1OC | -2 | + | 0 | -1 | 4 | 12
COc1cc(OC)cc(C(=O)NC(=S)Nc2ccc3c4c(cccc24)CC3)c1 | 0 | + | 22 | -11 | -4 | -24
CCOc1ccc(/C=C2/Sc3ccc(C(=O)NCC4CCCO4)cc3N(C)C2=O)cc1OC (stereo unspecified) | 0 | i | -2 | -1 | -1 | 27*
N#Cc1c(N2CCCC2)nc(N)c2c(N)nc(N3CCCC3)cc12 | -4 | i | -28 | 2 | -17 | 32*
CN(CC(=O)Nc1ccc(Cl)c(C(F)(F)F)c1)C(=O)c1cnccn1 | 2 | i | 1 | 12 | -3 | 1
O=[N+]([O-])c1ccc(NS(=O)(=O)c2ccc(Cl)c(Cl)c2)cc1 | / | i | -8 | 4 | / | -15
CC1CC(C)CN(S(=O)(=O)c2cc3c4c(c2)CCN4C(=O)CC3)C1 (stereo unspecified) | 0 | i | 0 | 2 | 0 | 25*
CCCc1c(O)c2ccccc2[nH]c1=O | -3 | i | -2 | -3 | 1 | 26*
O=C(NCCc1ccc(Cl)cc1)c1nnc(Cc2ccc(Cl)cc2)o1 | 3 | i | 2 | 3 | -1 | 8
Cc1nc(/N=C\c2ccc(N(C)C)cc2)sc1C | 0 | + | 1 | 1 | 1 | -9
C/C(O)=C\c1nc2ccccc2oc1=O | -3 | + | -1 | 0 | 0 | -12
O=C(OCC(=O)N1N=C(c2ccc(Cl)cc2)CC1c1ccco1)c1cncc(Br)c1 (stereo unspecified) | -7 | i | -11 | -3 | 3 | -27
